Experimental data published in paper PMC8567357 (ACS Omega, 2021).
Read-outs that look alike come from different tables or passages of the source.

Experiments:
[1] = DPPH radical scavenging effect; conditions: for IC50: read-out: DPPH mean IC50
Summary of the method: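 Ethanolic DPPH was mixed with an equal volume of each sample concentration, shaken, and kept 1 h at room temperature in the dark. Residual DPPH absorbance was read at 519 nm against a control without test compound. BHT was the positive control. Scavenging % was calculated from compound and control absorbances. IC50 was taken from the scavenging-versus-concentration plot. Values are means of two determinations ± SD.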

[2] = tested on: E. coli (ATCC 25922); test: Antibacterial assay; assay type: cell-based; conditions: Escherichia coli
Summary of the method: (§1)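 Hospital-collected standard isolates were grown fresh on nutrient agar and suspended in nutrient broth to 0.5 McFarland. Test compound was mixed with 2 × 10⁷ CFU/mL in sterile BHI and shaken 60 min at 37 °C. Samples were serially diluted in BHI, plated, and incubated 24 h at 37 °C. Residual CFU were compared with the initial inoculum. IC50 is the mean of two measurements. Ampicillin was the positive reference.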

[3] = tested on: Enterococcus faecalis (ATCC 29122); test: Antibacterial assay; assay type: cell-based; conditions: ATCC29122, read-out: Enterococcus faecalis mean IC50 (μM)
Summary of the method: as §1

[4] = target: purified recombinant human LDHA protein (Homo sapiens, UniProt P00338); test: Lactate dehydrogenase; assay type: biochemical; conditions: for inhibition at 100 µg/mL: read-out: LDHA mean inhibitory % ± SD
[5] = target: Pyruvate Dehydrogenase Kinase-1 (PDK-1) (Homo sapiens, UniProt Q15118); test: Pyruvate dehydrogenase kinase; assay type: biochemical; conditions: for inhibition at 100 µg/mL: read-out: PDK-1 mean inhibitory % ± SD
Chain of Pyruvate Dehydrogenase Kinase-1 (PDK-1) (Q15118 29-436): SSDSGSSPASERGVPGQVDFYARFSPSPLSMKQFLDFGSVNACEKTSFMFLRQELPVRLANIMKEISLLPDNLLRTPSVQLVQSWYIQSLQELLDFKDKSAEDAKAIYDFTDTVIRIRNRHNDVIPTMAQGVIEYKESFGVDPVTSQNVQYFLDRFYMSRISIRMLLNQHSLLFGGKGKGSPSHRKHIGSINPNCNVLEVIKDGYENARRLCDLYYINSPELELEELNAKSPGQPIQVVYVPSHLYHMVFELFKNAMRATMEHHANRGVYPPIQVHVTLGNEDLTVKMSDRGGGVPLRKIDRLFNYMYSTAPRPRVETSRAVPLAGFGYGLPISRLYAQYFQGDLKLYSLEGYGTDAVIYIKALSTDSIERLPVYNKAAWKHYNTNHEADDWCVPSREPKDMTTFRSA
Summary of the method: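 PDK-1 activity measured by the Kinase-Glo luminescent method. Wells held 10× assay buffer (250 mM Tris–HCl, 50 mM MgCl₂, 5 mM EGTA, 10 mM EDTA, 10 mM DTT), test compound (25–300 μg), and added solutions of PDH E1 (10 μM), ATP (10 μM) and PDK-1 (20 μM) in KCl/K₃PO₄/MgCl₂ buffer. Incubated 30 min at 37 °C, then Kinase-Glo reagent for 10 min at room temperature, and luminescence read. Controls: PBS or 1% DMSO; sodium dichloroacetate 1000 μM as reference. Mean ± SD of two replicates.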

[6] = tested on: HCT-116 cells; test: Cytotoxicity assay; assay type: cell-based, human; conditions: for IC50: Homo sapiens
Summary of the method: (§2)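 ATCC-sourced cells were cultured 24 h at 37 °C in 5% CO₂ with test compound (25, 50, 75, 100, 200, 400 μg) diluted in DMEM with 10% FBS. LDH released into the supernatant was measured by end-point ELISA, with OD read at 550 nm. Controls were 0.1% Triton X-100 (positive) and medium alone (negative). Viability is % OD relative to control, at 100 μg final, mean ± SD (n = 2). IC50 was taken from the viability-versus-concentration plot.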

[7] = tested on: LoVo cells; test: Cytotoxicity assay; assay type: cell-based, human; conditions: for IC50: Homo sapiens, LoVo
Summary of the method: as §2

[8] = Cytotoxicity assay; assay type: cell-based, human; conditions: human, HCT-116 cells (colorectal cancer cell line)
Summary of the method: as §2

[9] = Cytotoxicity assay; assay type: cell-based, human; conditions: human, LoVo cells (colorectal cancer cell line)
Summary of the method: as §2

[10] = ATCC25922, read-out: E. coli mean IC50 (μM)
[11] = ATCC25922, read-out: E. coli mean IC50 (μg/mL) ± SD
[12] = HCT-116, read-out: HCT-116 mean IC50 (μM)
[13] = HCT-116, read-out: HCT-116 mean IC50 (μg/mL) ± SD
[14] = read-out: LoVo cells mean IC50 (μM)
[15] = read-out: LoVo cells mean IC50 (μg/mL) ± SD
[16] = LDHA IC50 (μg/mL) ± SD, mean of two determinations
[17] = PDK1 IC50 (μg/mL) ± SD, mean of two determinations

| DPPH mean IC50 (μg/mL) ± SD [1] [µg/mL] | IC50 [1] [µM] | IC50 [2, 10] [µM] | IC50 [2, 11] [µg/mL] | IC50 [3] [µM] | inhibition at 100 µg/mL [4] [%] | inhibition at 100 µg/mL [5] [%] | IC50 ([4]; LDHA IC50 (μM)) [µM] | IC50 [4, 16] [µM] | IC50 ([5]; PDK1 IC50 (μM)) [µM] | IC50 [5, 17] [µM] | Molecule | mean % of viable HCT-116 cell (positive control) ([6]; 0.1% in assay medium) [%] | mean % of viable LoVo cells (positive control) ([7]; 0.1% in assay medium) [%] | IC50 [6, 12] [µM] | IC50 [6, 13] [µg/mL] | viability at 24 h, 100 μg/mL [8] [%] | viability at 24 h, 100 μg/mL [9] [%] | IC50 [7, 14] [µM] | IC50 [7, 15] [µg/mL] |
| --- | --- | --- | --- | --- | --- | --- | --- | --- | --- | --- | --- | --- | --- | --- | --- | --- | --- | --- | --- |
| 332.5 ± 17.68 | 1870 | 147 | 26.2 ± 1.06 | 119 | 23.1 ± 3.05 | 11.2 ± 3.18 |  |  |  |  | N#Cc1c(N)sc2c1CCCC2 [1c, 2-amino-4,5,6,7-tetrahydro-benzo[b]thiophene-3-carbonitrile] |  |  |  |  |  |  |  |  |
|  |  |  |  |  |  |  |  |  |  |  | Triton X-100 [reference compound] | 0.00 | 0.00 |  |  |  |  |  |  |
| 210.0 ± 28.28 | 679 | 94.9 | 29.4 ± 1.2 | 111 | 32.6 ± 2.33 | 36.5 ± 2.12 |  |  |  |  | CN(C)C=Nc1sc2c(c1C#N)CCC(c1ccccc1)C2 (stereo not drawn) [compound 9, N′-(3-Cyano-6-phenyl-4,5,6,7-tetrahydrobenzo[b]thiophen-2-yl)-N,N-dimethyl Formamidine] |  |  | 524 | 162 ± 4.24 | 69 ± 1.41 | 71.8 ± 2.55 | 642 | 198 ± 4.95 |
| 110.0 ± 14.14 | 432 |  |  | 83.4 | 74.1 ± 2.97 | 87 ± 2.83 | 252 | 252 | 224 | 224 | N#Cc1c(N)sc2c1CCC(c1ccccc1)C2 (stereo not drawn) [compound 1b, 2-amino-6-phenyl-4,5,6,7-tetrahydrobenzo[b]thiophene-3-carbonitrile] |  |  |  |  | 53.5 ± 2.12 | 56.5 ± 0.71 |  |  |
| 595.0 ± 21.21 | 1450 | 89.4 | 36.8 ± 1.7 | 90.6 | 18.4 ± 1.98 | 18.4 ± 1.98 |  |  |  |  | CCOC(=O)c1c(NC(=O)c2cccs2)sc2c1CCC(c1ccccc1)C2 (stereo not drawn) [3e, Ethyl 6-Phenyl-2-(thiophene-2-carboxamido)-4,5,6,7-tetrahydrobenzo[b] thiophene-3-carboxylate] |  |  |  |  |  |  |  |  |
| 130.0 ± 14.14 | 398 |  |  | 83.5 | 19.3 ± 0.85 | 51.5 ± 3.54 | 892 | 891 | 302 | 302 | CCOC(=O)Nc1sc2c(c1C#N)CCC(c1ccccc1)C2 (stereo not drawn) [compound 3b, Ethyl (3-Cyano-6-phenyl-4,5,6,7-tetrahydrobenzo[b]thiophen-2-yl)carbamate] |  |  | 218 | 71 ± 2.83 | 28 ± 1.41 | 35.5 ± 2.12 | 250 | 81.5 ± 3.54 |
| 222.5 ± 17.68 | 661 | 82.9 | 27.9 ± 2.26 | 83.5 | 48.8 ± 5.3 | 35.9 ± 4.1 | 276 | 276 | 428 | 428 | N#Cc1c(N2C(=O)CCC2=O)sc2c1CCC(c1ccccc1)C2 (stereo not drawn) [compound 7, 2-(2,5-Dioxopyrrolidin-1-yl)-6-phenyl-4,5,6,7-tetrahydrobenzo[b]thiophene-3-carbonitrile] |  |  | 288 | 97 ± 2.83 | 47.2 ± 1.06 | 51.5 ± 2.12 | 323 | 108 ± 3.54 |
| 332.5 ± 17.68 | 1060 | 181 | 56.6 ± 1.98 | 126 | 29.6 ± 1.98 | 23.7 ± 2.4 |  |  |  |  | COc1ccc(C=Nc2sc3c(c2C#N)CCCC3)cc1O [compound 11, 2-((3-Hydroxy-4-methoxybenzylidene)amino)-4,5,6,7-tetrahydrobenzo[b]thiophene-3-carbonitrile] |  |  | 403 | 126 ± 4.25 | 60.5 ± 2.12 | 63.8 ± 1.77 | 474 | 148 ± 4.24 |
| 440.0 ± 28.28 | 1030 | 62.8 | 26.9 ± 0.57 | 62.2 | 30.8 ± 1.7 | 41 ± 2.83 |  |  |  |  | CCOC(=O)c1c(NC(=O)CN2CCOCC2)sc2c1CCC(c1ccccc1)C2 (stereo not drawn) [5a, Ethyl 2-(2-Morpholinoacetamido)-6-phenyl-4,5,6,7-tetrahydrobenzo[b]thiophene-3-carboxylate] |  |  |  |  |  |  |  |  |
| 54.0 ± 5.66 | 245 |  |  |  |  |  |  |  |  |  | Cc1cc(C(C)(C)C)c(O)c(C(C)(C)C)c1 [BHT, butylated hydroxy toluene, reference compound] |  |  |  |  |  |  |  |  |
|  |  | 58 | 20.2 ± 1.77 | 36.5 |  |  |  |  |  |  | CC1(C)S[C@@H]2[C@H](NC(=O)[C@H](N)c3ccccc3)C(=O)N2[C@H]1C(=O)O [ampicillin, reference compound] |  |  |  |  |  |  |  |  |
| 665.0 ± 21.21 | 1780 | 72.4 | 27.1 ± 0.35 | 102 | 28.8 ± 2.06 | 21.5 ± 2.4 |  |  |  |  | CCOC(=O)Nc1sc2c(c1C(=O)OCC)CCC(c1ccccc1)C2 (stereo not drawn) [3a, Ethyl 2-((Ethoxycarbonyl)amino)-6-phenyl-4,5,6,7-tetrahydrobenzo[b]thiophene-3-carboxylate] |  |  |  |  |  |  |  |  |
| 390.5 ± 13.44 | 1300 | 82.6 | 24.9 ± 0.99 | 146 | 19.2 ± 3.18 | 12.3 ± 1.91 |  |  |  |  | CCOC(=O)c1c(N)sc2c1CCC(c1ccccc1)C2 (stereo not drawn) [compound 1a, 2-amino-6-phenyl-4,5,6,7-tetrahydrobenzo[b]thiophene-3-carboxylic acid ethyl ester] |  |  |  |  |  |  |  |  |
